# This is a sample that favours compounds with a hit; in the whole collection about 1.7% have one here.
# SR-BI DiI inh = inhibitors of SR-BI mediated HDL lipid uptake, primary screen, ldlA[mSR-BI] cells, fluorescence, single point | 320,000 compounds, 0.96% hits | inhibition, % at 12.5 µM | AID 488896, 2010 | Scavenger receptor class B member 1 (Mus musculus), Q61009 | ldlA[mSR-BI] CHO cells, DiI-HDL uptake fluorescence, 3 h;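 active = mean replicate inhibition of at least 70% and a set share of replicates each scoring 70 or more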;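 also: 0% = median of neutral control wells and 100% = median of positive control wells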
# Target sequence (Q61009 whole entry, looked up): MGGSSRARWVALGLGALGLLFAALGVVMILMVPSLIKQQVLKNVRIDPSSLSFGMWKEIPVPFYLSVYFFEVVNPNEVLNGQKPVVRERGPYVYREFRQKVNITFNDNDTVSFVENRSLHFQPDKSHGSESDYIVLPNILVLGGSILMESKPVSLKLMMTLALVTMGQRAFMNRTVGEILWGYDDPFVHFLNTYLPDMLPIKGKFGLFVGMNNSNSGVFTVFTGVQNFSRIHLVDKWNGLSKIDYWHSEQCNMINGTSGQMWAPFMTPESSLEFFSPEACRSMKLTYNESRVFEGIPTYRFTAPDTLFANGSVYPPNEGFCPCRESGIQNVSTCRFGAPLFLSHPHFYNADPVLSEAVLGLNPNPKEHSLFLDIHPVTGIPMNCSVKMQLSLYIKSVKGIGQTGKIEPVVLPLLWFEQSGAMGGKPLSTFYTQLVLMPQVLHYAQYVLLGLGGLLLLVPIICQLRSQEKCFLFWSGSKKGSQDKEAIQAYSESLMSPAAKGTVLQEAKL
# C2C12 statin = suppressors of statin myotoxicity in C2C12 myotubes, primary screen, cell-based, single point, plate reader. C2C12 myotubes + simvastatin, ATP luminescence, 48 h; scaled: DMSO 0, geranylgeraniol control 100. rescue of ATP level, % at 7.49 µM. 330,000 compounds, 0.78% hits;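 active = mean ATP rescue above about 67%, or every replicate alone reaching that limit, limit read from the data, passing the limit was not always enough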;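 also: myotubes were challenged with 10 µM simvastatin during compound exposure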
# Vif inh = HIV Vif self-association inhibitors, primary screen, imaging, HEK293T, single point | HEK293T cells, Vif self-association by quenched fluorescence, 24 h | inhibition, % at 7.49 µM | 340,000 compounds, 0.35% hits; in the data active = inhibition above about 50%, passing the limit was not always enough
# SR-BI uptake up = activators of SR-BI mediated DiI-HDL uptake, primary screen, ldlA[mSR-BI] CHO cells, DiI fluorescence | 320,000 compounds, 0.096% hits | 3 h; 100 = double the neutral-control signal | activation, % at 12.5 µM;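 active = mean replicate activation of at least 60% and every replicate at or above 60%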;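 also: 0% = median plate neutral-control signal and 100% = twice that signal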
#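 Test system: SR-BI-overexpressing, LDLR-lacking CHO cells; Medium: Ham's F12 with 0.5% BSA, HEPES 25 mM, pH 7.4; Schedule: 3 h, 37 °C; Technique: bottom-read fluorescence, 550/595 nm.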
# An asterisk follows results filed as active; ? = inconclusive; · = not tested or not shown.
SMILES,SR-BI DiI inh,C2C12 statin,Vif inh,SR-BI uptake up
COC(=O)c1sc2ncn(CC(=O)NCCc3ccc(OC)c(OC)c3)c(=O)c2c1C,76*,-10,-17,-76
CC(=O)N1CCN(c2ccc(NC(=O)c3ccc4ccccc4c3)cc2)CC1,38,-19,-5,-38
Cc1ccc(-c2nc(N)sc2-c2ccc(C)cc2)cc1,73*,·,-4,-73
Cn1c(=O)c2c(nc3sccn32)n(C)c1=O,-69,11,·,69*
CCOC(=O)N1CCC(NC(=O)CCC(=O)N2CCOc3ccccc32)CC1,4,123*,4,-4
COc1cccc(C(=O)N=c2sc3c(C)ccc(OC)c3n2C)c1,81*,-18,-8,-81
C[C@H](CO)N1C[C@H](C)[C@@H](CN(C)Cc2ccc(C(=O)O)cc2)Oc2ccc(NC(=O)CCN3CCOCC3)cc2CC1=O,·,-8,·,·
C[C@@H]1CN([C@@H](C)CO)C(=O)c2cccc(NS(=O)(=O)c3ccc(Cl)cc3)c2O[C@H]1CN(C)C(=O)NC1CCCCC1,·,-14,·,·
Cc1ccc(N/N=C(\C#N)C(N)=S)c(C)c1,77*,·,1,-77
O=C(C[C@H]1CC[C@@H](NS(=O)(=O)c2ccc(F)cc2)[C@@H](CO)O1)NCc1ccc(Cl)c(Cl)c1,·,37,·,·
O=C1c2ccccc2C(=O)N1Cc1nc2ccccc2c(=O)n1CCCn1ccnc1,-12,·,-1,12
CN1c2ccccc2C(C)(C)C12C=Nc1c(ccc3ccccc13)O2 (configuration not stated),-7,·,5,7
Cc1ccc(NC(=O)/C(=C\c2ccc([N+](=O)[O-])cc2)NC(=O)c2ccccc2)cc1,22,-3,1,-22
CN(C)CC(=O)N[C@H]1CC[C@H](CCn2cc(C3CC3)nn2)O[C@H]1CO,·,1,·,·
CCNC(=O)C[C@@H]1CC[C@@H]2[C@H](COc3ccc(NC(=O)c4cscn4)cc3C(=O)N2C)O1,·,-16,·,·
CC(C)C(c1nnnn1Cc1cccs1)N1CCN(C2CCCC2)CC1 (configuration not stated),-11,-5,22,11
Nc1ccc(S(=O)(=O)c2ccc(N)nc2)cc1,·,12,57*,·
O=C(NCC[C@@H]1CC[C@H](NS(=O)(=O)c2ccc(F)cc2)[C@@H](CO)O1)Nc1ccc(F)cc1,·,3,·,·
Cc1ccc(NC(=O)c2ccccc2Cl)c(Cl)c1,23,-1,11,-23
Cc1n[nH]c(C)c1S(=O)(=O)N1CCN(c2ccccn2)CC1,-14,78*,0,14
CC(C)N(C(=O)[C@H]1C[C@H](CC(=O)NCCN2CCOCC2)C(=O)N2CCc3c([nH]c4cc(CCC(=O)N(C)C)ccc34)[C@]12C)C(C)C,-5,5,103*,5
O=C1CCC(C(=O)OCC(=O)C23CC4CC(CC(C4)C2)C3)N1 (configuration not stated),-27,90*,14,27
COc1ccc(C(=O)NNC2=C(C(=O)C(F)(F)F)CCC2)cc1,95*,·,1,-95
CCCC(=O)Nc1ccc2c(c1)C(=O)N(C)[C@H]1CC[C@@H](CC(=O)N3CCc4ccccc4C3)O[C@H]1CO2,·,-11,·,·
C[C@@H]1CN([C@@H](C)CO)C(=O)Cc2cc(N(C)C)ccc2O[C@H]1CN(C)Cc1ccc(C(F)(F)F)cc1,·,97*,·,·
SMILES,SR-BI DiI inh,C2C12 statin,Vif inh,SR-BI uptake up
COc1ccc(NC(=O)C2(C)Cc3c(-c4cccc(NC(C)=O)c4)ccnc3O2)cn1 (configuration not stated),·,-62,58*,·
CNC[C@H]1Oc2ccc(NC(=O)Nc3ccc(C(F)(F)F)cc3)cc2CC(=O)N([C@H](C)CO)C[C@@H]1C,·,-25,·,·
CN(C(=O)COC(=O)c1ccccc1Nc1ccccc1)C1CCS(=O)(=O)C1 (configuration not stated),46,7,2,-46
COc1ccc(C(=O)N2CCc3cc(OC)c(OC)cc3C2)cc1OC,-15,122*,·,15
CC(C)CC#Cc1cnc2c(c1)C(=O)N([C@H](C)CO)C[C@@H](C)[C@@H](CN(C)Cc1cncnc1)O2,·,6,·,·
C[C@H](CO)N1C[C@H](C)[C@@H](CN(C)C)Oc2ccc(NC(=O)CCC(F)(F)F)cc2CC1=O,·,-4,·,·
O=C(Nc1nc(-c2ccc(Br)cc2)cs1)c1cccnc1,0,·,-12,0
CC(C)C#Cc1cnc2c(c1)C(=O)N([C@@H](C)CO)C[C@H](C)[C@H](CN(C)C(=O)c1ccccc1F)O2,·,44,·,·
Cc1cc(C(=O)N/N=C/c2c(C)nn(-c3ccccc3)c2C)n[nH]1,10,·,7,-10
COc1cc(-c2cc(-c3ccc(O)cc3)nc(N)c2C#N)ccc1O,84*,·,4,-84
COc1ccc(NC(=O)NCc2ccncc2)c(OC)c1,4,·,-1,-4
COc1ccc(N2C(=O)CC(C#N)=C2N)cc1,-17,·,-3,17
Nc1c(Cl)cc(C2=NCCn3nc4ccccc4c32)cc1Cl,73*,1,·,-73
CCCCNc1oc(-c2cccs2)nc1S(=O)(=O)c1ccccc1,10,131*,-1,-10
CCOc1ccc(/C=C/C(=O)N(CC)CC(=O)Nc2ccc3c(c2)OCCO3)cc1OCC,74*,1,-5,-74
Cn1c(=O)[nH]c(=O)c2c1nc(N1CCN(c3ccccc3)CC1)n2CCSc1ncccn1,-71,-12,1,71*
Cc1cccc(N2C(=O)CC(SC(=Nc3ccccc3)Nc3ccccc3)C2=O)c1 (configuration not stated),74*,-4,1,-74
C[C@@H]1CN([C@H](C)CO)C(=O)c2cc(-c3cccnc3)cnc2O[C@@H]1CN(C)C(=O)C1CCCCC1,·,8,·,·
COc1ccc2c(C#CCCO)c(-c3ccc(S(C)(=O)=O)cc3)sc2c1,83*,-65,-7,-83
CC(=O)c1cccc(NC(=O)CN(c2cccc(F)c2)S(C)(=O)=O)c1,16,111*,-3,-16
Cc1cc(C(=O)N/N=C/c2cc(Br)ccc2OC(=O)c2ccccc2)n[nH]1,45,·,-8,-45
CCOc1ccccc1NC(=O)c1cccc2ccccc12,70*,-5,?,-70
COc1ccc(S(=O)(=O)Nc2cccc3c2O[C@H](CN(C)Cc2ccc(C(=O)Nc4ccccc4N)cc2)[C@H](C)CN([C@H](C)CO)C3=O)cc1,·,2,·,·
O=[N+]([O-])c1cc(Cl)ccc1Sc1cccc2cccnc12,29,-4,-13,-29
O=C(CSc1nnnn1-c1cccc2c1CCCC2)N1CCCCC1,11,105*,-14,-11
Cc1noc(C)c1NC(=O)Nc1ccc2c(c1)CC(=O)N([C@H](C)CO)C[C@@H](C)[C@@H](CN(C)Cc1ccccc1)O2,·,1,·,·

# High-throughput results: PubChem, Broad Institute
